The source made the active and inactive calls. The rule behind the calls is not given here.
Tests used:
[1] = molecular target: T1, Broad substrate specificity ATP-binding cassette transporter ABCG2 (Homo sapiens, UniProt Q9UNQ0); test: Inhibition of ABCG2 in human MCF7/Topo cells by Hoechst 33342 assay; assay type: cell-based
T1 sequence (Q9UNQ0 whole entry): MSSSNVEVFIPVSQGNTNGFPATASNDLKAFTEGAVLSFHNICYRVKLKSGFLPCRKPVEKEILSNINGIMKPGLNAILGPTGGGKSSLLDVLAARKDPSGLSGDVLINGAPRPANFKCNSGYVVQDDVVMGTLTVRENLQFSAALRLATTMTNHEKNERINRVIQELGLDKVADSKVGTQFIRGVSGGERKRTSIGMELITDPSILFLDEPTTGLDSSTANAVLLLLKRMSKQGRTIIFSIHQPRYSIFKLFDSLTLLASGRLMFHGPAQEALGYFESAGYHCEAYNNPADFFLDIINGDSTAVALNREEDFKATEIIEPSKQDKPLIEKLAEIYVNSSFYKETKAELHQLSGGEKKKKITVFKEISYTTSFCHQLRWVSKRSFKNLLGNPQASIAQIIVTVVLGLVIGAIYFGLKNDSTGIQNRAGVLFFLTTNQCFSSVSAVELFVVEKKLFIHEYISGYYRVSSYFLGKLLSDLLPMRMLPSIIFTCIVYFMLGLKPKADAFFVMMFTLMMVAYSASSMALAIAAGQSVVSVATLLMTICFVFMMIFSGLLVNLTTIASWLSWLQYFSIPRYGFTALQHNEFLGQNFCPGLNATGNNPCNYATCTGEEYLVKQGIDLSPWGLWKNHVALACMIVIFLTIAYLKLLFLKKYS

[2] = molecular target: ATP-dependent translocase ABCB1 (Homo sapiens, UniProt P08183); test: Inhibition of ABCB1 in human KBV1 cells assessed as inhibition of calcein-AM efflux; assay type: cell-based
[3] = molecular target: T2, ABCG2 (BCRP) (Homo sapiens, UniProt Q9UNQ0); test: Inhibition of ABCG2 in human MCF7/Topo cells at 10 uM by Hoechst 33342 assay relative to fumitremorgin C; assay type: cell-based; conditions: probe Hoechst 33342, read-out: Imax
T2 sequence (Q9UNQ0 whole entry): T1 sequence (Q9UNQ0 whole entry)
Method in brief: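 Hoechst 33342 microplate assay in ABCG2-overexpressing MCF-7/Topo cells, kept in EMEM with 10% FCS and 550 nM topotecan. Imax relative to 10 µM fumitremorgin C (100%). IC50 from four-parameter logistic fit. Mean ± SEM, 2–4 experiments.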

[4] = Chemical stability in DMEM culture medium supplemented with 10% FCS at 37 degC after 48 hrs by RP-HPLC analysis; assay type: physicochemical; conditions: cattle
Method in brief: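 Compounds held in DMEM with 10% FCS at 37 °C for up to 48 h, then analysed for degradation.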

[5] = molecular target: MRP1 (ABCC1) (Homo sapiens, UniProt P33527); test: (§1) Inhibition of human MRP1 expressed in MDCK2 cells assessed as inhibition of calcein-AM efflux at 30 uM relative to reversan; assay type: cell-based, MDCK-II; conditions: MDCK2 cells expressing human MRP1, probe calcein-AM, read-out: Imax
Method in brief: (§2)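 MDCKII-MRP1 cells seeded at 20,000–25,000/well and washed next day with HEPES loading buffer, pH 7.4. Loaded 60 min at 37 °C with 0.5 µM calcein-AM in buffer with BSA and pluronic F127, plus compound (10 nM–100 µM). Cells were PFA-fixed, fluorescence read at 485/535 nm, DMSO control subtracted. […] Mean ± SEM, 2–4 experiments in triplicate.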

[6] = tested on: HaCaT; test: Cytotoxicity against human HaCaT cells at 1 to 10 uM after 140 hrs by kinetic crystal violet staining based assay; assay type: cell-based
Method in brief: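 Spontaneously immortalized human HaCaT keratinocytes in RPMI-1640 with pyruvate, HEPES and added glucose, pre-treated with EDTA before trypsinization. Cytotoxicity followed in a kinetic assay.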

[7] = molecular target: ABCB1 (P-glycoprotein) (Homo sapiens, UniProt P08183); test: Inhibition of ABCB1 in human KBV1 cells assessed as inhibition of calcein-AM efflux at 1 uM relative to tariquidar; assay type: cell-based; conditions: probe calcein-AM, read-out: Imax
[8] = tested on: MDCK2; test: Antiproliferative activity against human ABCC1 transfected MDCK2 cells assessed as reduction in cell proliferation at 1.5 uM by crystal violet staining based assay; assay type: functional
[9] = tested on: MDCK2; test: Antiproliferative activity against human ABCC1 transfected MDCK2 cells assessed as reduction in cell proliferation at 10 uM by crystal violet staining based assay; assay type: functional
Method in brief: (§3)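 MDCKII-MRP1 cells transfected with human ABCC1, kept in DMEM with 10% FCS at 37 °C and 5% CO₂. Kinetic crystal violet chemosensitivity assay with the modulator alone; proliferation followed over time.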

[10] = molecular target: T1, Broad substrate specificity ATP-binding cassette transporter ABCG2; test: Inhibition of human ABCG2 expressed in HEK293 cells by mitoxantrone flow cytometric analysis; assay type: cell-based
[11] = Cytotoxicity against human ABCC1 transfected MDCK2 cells assessed as reduction in cell proliferation at 10 uM by crystal violet staining based assay; assay type: ADME, Canis lupus familiaris; conditions: dog, mdck-ii; method in brief: as §3
[12] = molecular target: T3, Multidrug resistance-associated protein 1 (Homo sapiens, UniProt P33527); test: Inhibition of human ABCC1 transfected in MDCK2 cells assessed as potentiation of doxorubicin-induced cytotoxicity at 1 and 5 uM by crystal violet staining based assay; assay type: cell-based; conditions: mdck-ii
[13] = molecular target: T3, Multidrug resistance-associated protein 1; test: Inhibition of human ABCC1 transfected in MDCK2 cells assessed as potentiation of etoposide-induced cytotoxicity at 1 uM by crystal violet staining based assay; assay type: cell-based; conditions: mdck-ii
[14] = tested on: Plasma; test: Metabolic stability in NMRI mouse plasma assessed as compound degradation at 140 uM after 1 min to 24 hrs by RP-HPLC analysis
[15] = molecular target: T3, Multidrug resistance-associated protein 1; test: as §1; assay type: cell-based, MDCK-II; conditions: mdck-ii, 30 µM; method in brief: as §2
[16] = molecular target: T3, Multidrug resistance-associated protein 1; test: Inhibition of human ABCC1 transfected in MDCK2 cells assessed as potentiation of etoposide-induced cytotoxicity at 1 and 5 uM by crystal violet staining based assay; assay type: cell-based; conditions: mdck-ii

Sequence of MRP1 (ABCC1) (P33527 whole entry): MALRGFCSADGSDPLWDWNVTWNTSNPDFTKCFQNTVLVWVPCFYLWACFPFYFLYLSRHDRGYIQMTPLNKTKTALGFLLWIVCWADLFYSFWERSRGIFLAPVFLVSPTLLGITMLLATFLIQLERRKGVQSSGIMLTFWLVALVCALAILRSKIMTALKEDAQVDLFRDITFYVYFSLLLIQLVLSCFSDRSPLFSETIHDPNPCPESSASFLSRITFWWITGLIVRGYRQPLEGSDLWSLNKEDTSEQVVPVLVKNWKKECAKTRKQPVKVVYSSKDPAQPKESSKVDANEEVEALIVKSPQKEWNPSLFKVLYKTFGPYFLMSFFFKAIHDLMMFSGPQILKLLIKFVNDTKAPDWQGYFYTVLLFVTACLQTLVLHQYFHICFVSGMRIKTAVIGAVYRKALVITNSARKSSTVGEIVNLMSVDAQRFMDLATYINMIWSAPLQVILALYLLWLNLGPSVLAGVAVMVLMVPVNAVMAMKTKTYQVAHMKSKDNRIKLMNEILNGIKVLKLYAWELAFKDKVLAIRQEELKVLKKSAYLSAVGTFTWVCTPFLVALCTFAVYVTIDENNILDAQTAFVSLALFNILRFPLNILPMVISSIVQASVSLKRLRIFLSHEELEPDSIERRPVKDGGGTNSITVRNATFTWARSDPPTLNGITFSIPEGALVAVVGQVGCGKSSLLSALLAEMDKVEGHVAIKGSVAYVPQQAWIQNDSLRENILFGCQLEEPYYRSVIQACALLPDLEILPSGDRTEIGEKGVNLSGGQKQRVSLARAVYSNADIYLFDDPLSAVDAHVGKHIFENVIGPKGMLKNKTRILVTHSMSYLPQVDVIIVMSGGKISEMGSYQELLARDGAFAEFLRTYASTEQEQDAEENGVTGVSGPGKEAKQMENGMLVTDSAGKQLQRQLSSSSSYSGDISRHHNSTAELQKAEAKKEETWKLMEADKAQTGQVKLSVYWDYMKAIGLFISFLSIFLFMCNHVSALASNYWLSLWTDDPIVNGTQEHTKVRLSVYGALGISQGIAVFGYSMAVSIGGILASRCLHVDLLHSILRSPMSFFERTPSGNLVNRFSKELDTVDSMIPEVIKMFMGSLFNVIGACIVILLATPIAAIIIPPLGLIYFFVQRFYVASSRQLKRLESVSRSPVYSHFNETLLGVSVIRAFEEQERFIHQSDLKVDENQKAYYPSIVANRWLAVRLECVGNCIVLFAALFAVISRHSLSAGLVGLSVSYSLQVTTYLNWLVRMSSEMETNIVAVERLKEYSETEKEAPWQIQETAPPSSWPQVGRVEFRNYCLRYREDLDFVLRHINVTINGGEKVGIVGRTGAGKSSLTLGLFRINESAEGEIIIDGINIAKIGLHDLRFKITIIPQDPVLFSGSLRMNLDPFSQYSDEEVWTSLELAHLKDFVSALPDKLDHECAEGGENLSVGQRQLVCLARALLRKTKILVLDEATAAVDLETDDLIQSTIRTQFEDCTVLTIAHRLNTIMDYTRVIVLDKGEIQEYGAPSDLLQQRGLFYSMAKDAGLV
T3 sequence (P33527 whole entry): as above
Sequence of ATP-dependent translocase ABCB1 (P08183 whole entry): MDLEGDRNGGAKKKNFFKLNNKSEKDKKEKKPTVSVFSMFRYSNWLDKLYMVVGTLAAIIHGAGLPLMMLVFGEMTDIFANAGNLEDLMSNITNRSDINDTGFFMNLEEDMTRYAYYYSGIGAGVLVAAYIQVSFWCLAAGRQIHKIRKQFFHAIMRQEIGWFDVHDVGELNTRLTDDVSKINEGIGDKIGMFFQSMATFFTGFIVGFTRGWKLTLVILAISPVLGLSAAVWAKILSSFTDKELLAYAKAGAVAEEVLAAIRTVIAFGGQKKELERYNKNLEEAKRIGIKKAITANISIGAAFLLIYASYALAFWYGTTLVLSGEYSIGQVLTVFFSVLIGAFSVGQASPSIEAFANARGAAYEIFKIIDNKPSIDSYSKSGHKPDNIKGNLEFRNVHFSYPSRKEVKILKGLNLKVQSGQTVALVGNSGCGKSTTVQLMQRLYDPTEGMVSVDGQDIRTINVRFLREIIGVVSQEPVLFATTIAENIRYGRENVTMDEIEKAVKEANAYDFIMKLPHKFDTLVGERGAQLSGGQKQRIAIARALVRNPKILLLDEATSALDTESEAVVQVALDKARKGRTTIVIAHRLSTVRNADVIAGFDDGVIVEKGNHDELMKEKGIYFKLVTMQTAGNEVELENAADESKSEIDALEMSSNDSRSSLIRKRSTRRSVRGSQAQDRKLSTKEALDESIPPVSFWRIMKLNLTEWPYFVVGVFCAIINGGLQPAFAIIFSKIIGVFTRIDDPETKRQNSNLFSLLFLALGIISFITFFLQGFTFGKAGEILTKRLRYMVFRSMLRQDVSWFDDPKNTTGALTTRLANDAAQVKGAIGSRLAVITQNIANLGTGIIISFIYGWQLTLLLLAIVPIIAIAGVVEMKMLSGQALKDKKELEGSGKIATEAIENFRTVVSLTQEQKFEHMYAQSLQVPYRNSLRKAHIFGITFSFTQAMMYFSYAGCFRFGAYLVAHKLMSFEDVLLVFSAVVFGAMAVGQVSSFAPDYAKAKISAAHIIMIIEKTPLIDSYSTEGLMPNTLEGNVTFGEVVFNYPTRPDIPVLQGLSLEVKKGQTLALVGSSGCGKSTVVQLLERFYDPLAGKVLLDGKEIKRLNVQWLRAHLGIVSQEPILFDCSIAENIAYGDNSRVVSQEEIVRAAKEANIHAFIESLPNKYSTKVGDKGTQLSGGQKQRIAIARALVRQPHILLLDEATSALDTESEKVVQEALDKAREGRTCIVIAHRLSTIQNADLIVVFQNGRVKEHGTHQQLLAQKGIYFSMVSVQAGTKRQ
Sequence of ABCB1 (P-glycoprotein) (P08183 whole entry): as above

Compound	IC50 ([1]; mcf7/topo)	IC50 ([2]; kbv1)	IC50 ([1]; read-out: IC50)	Emax at 10 µM [3]	inhibition at 30 µM [5]	IC50 ([2]; read-out: IC50)	also measured
COc1cc(OC)c2c(=O)cc(N3CCN(Cc4ccccc4)CC3)oc2c1	Not Active	Not Active	–	–	–	–	–
COc1ccc(CN2CCN(c3cc(=O)c4c(OC)cc(OC)cc4o3)CC2)cc1	–	Not Active	> 100 µM	–	–	–	–
COc1cc(OC)c2c(=O)cc(N3CCN(Cc4ccc([N+](=O)[O-])cc4)CC3)oc2c1	–	Not Active	87.8 µM	56.9%	130%	–	Stability [4]: Stable; Activity [6]: Non-toxic
COc1cc(OC)c2c(=O)cc(C(=O)N3CCN(CCc4ccc([N+](=O)[O-])cc4)CC3)oc2c1	–	–	> 100 µM	–	139%	83.9 µM	inhibition at 1 µM [7]: 37.7%; Stability [4]: Stable; Activity [6]: Non-toxic
COc1cc(OC)c2c(=O)cc(N3CCN(CCc4ccccc4)CC3)oc2c1	–	Not Active	> 100 µM	–	44.5%	–	Stability [4]: Stable; Activity [6]: Non-toxic
COc1cc(OC)c2c(=O)cc(N3CCN(C)CC3)oc2c1	Not Active	Not Active	–	–	–	–	–
COc1cc([C@@H]2c3cc4c(cc3[C@@H](O[C@@H]3O[C@@H]5CO[C@@H](C)O[C@H]5[C@H](O)[C@H]3O)[C@H]3COC(=O)[C@H]23)OCO4)cc(OC)c1O	–	–	–	–	–	–	Activity [8]: Active; Activity [9]: Active
O=C(c1cc(=O)c2c(OCc3ccccc3)cccc2o1)N1CCN(Cc2ccccc2)CC1	–	–	16.3 µM	84.1%	–	15.8 µM	% inhibition [10]: 9.8%; inhibition at 1 µM [7]: 34.3%
COc1cc(OC)c2c(=O)cc(NCCCN3CCOCC3)oc2c1	Not Active	Not Active	–	–	14%	–	–
COc1cc(OC)c2c(=O)cc(N3CCN(Cc4ccc(N)cc4)CC3)oc2c1	Not Active	Not Active	–	–	–	–	–
COc1cc(OC)c2c(=O)cc(N3CCN(Cc4ccc(C#N)cc4)CC3)oc2c1	–	–	99.7 µM	59.1%	115%	> 100 µM	–
COc1cc(OC)c2c(=O)cc(N3CCN(Cc4ccc(NC(C)=O)cc4)CC3)oc2c1	Not Active	Not Active	–	–	–	–	–
COc1cc(OC)c2c(=O)cc(N3CCN(Cc4ccc5nonc5c4)CC3)oc2c1	Not Active	Not Active	–	–	120%	–	Stability [4]: Stable; Activity [11]: Non-toxic; inhibition (INH) [12]: Active; inhibition (INH) [13]: Active; Activity [6]: Non-toxic; Stability [14]: Stable
COc1cccc2oc(N3CCN(Cc4ccc([N+](=O)[O-])cc4)CC3)cc(=O)c12	Not Active	Not Active	–	–	38.8%	–	–
COc1cc(OC)c2c(=O)cc(N3CCN(Cc4ccc(S(C)(=O)=O)cc4)CC3)oc2c1	Not Active	Not Active	–	–	–	–	–
COc1cc(OC)c2c(=O)cc(N3CCN(Cc4ccc(C(F)(F)F)cc4)CC3)oc2c1	–	–	> 100 µM	–	–	31.3 µM	inhibition at 1 µM [7]: 21.8%; Imax [15]: 158.6%
COc1cc(OC)c2c(=O)cc(C(=O)N3CCN(Cc4ccc([N+](=O)[O-])cc4)CC3)oc2c1	–	–	> 100 µM	–	73.1%	58.2 µM	inhibition at 1 µM [7]: 33.4%; Activity [6]: Non-toxic

Compound	IC50 ([1]; mcf7/topo)	IC50 ([2]; kbv1)	IC50 ([1]; read-out: IC50)	Emax at 10 µM [3]	inhibition at 30 µM [5]	IC50 ([2]; read-out: IC50)	also measured
COc1cc(OC)c2c(=O)cc(N3CCN(c4ccc([N+](=O)[O-])cc4)CC3)oc2c1	–	Not Active	–	22.6%	64.1%	–	–
COc1cc(OC)c2c(=O)cc(NCCc3ccc(OC)c(OC)c3)oc2c1	–	Not Active	> 100 µM	–	–	–	–
COc1cc(OC)c2c(=O)cc(N3CCN(Cc4ccc(SC(F)(F)F)cc4)CC3)oc2c1	–	–	> 100 µM	–	136%	36.6 µM	inhibition at 1 µM [7]: 29.4%
COc1cc(O)c2c(=O)cc(C(=O)N3CCN(Cc4ccccc4[N+](=O)[O-])CC3)oc2c1	–	Not Active	34.9 µM	90.5%	68.8%	–	–
COc1ccc(CCNC(=O)c2cc(=O)c3c(OCc4ccccc4)cccc3o2)cc1OC	–	Not Active	–	108%	–	–	–
COc1cc(O)c2c(=O)cc(C(=O)N3CCN(Cc4ccc([N+](=O)[O-])cc4)CC3)oc2c1	–	Not Active	12 µM	23.1%	70.5%	–	Stability [4]: Stable; Activity [6]: Non-toxic
COc1cc(OC)c2c(=O)cc(N3CCN(Cc4cccc([N+](=O)[O-])c4)CC3)oc2c1	–	–	38.2 µM	44%	–	32.8 µM	inhibition at 1 µM [7]: 29.2%; Imax [15]: 193.3%
COc1cc(OC)c2c(=O)cc(N3CCN(Cc4ccc(F)c(F)c4)CC3)oc2c1	–	–	66.6 µM	50.4%	141%	58.5 µM	inhibition at 1 µM [7]: 14.3%
COc1cc2c(cc1OC)CN(CCc1ccc(NC(=O)c3cc(OC)c(OC)cc3NC(=O)c3cnc4ccccc4c3)cc1)CC2	–	–	–	–	–	0.22 µM	–
COc1cc(OC)c2c(=O)cc(N3CCN(C(=O)c4ccc([N+](=O)[O-])cc4)CC3)oc2c1	Not Active	Not Active	–	–	19.7%	–	–
COC(=O)c1ccc(CN2CCN(c3cc(=O)c4c(OC)cc(OC)cc4o3)CC2)cc1	–	–	> 100 µM	–	118%	> 100 µM	–
COc1cc(OC)c2c(=O)cc(N3CCN(CCc4ccc([N+](=O)[O-])cc4)CC3)oc2c1	–	–	36.9 µM	31.9%	118%	33 µM	inhibition at 1 µM [7]: 54.8%; Stability [4]: Stable; Activity [6]: Non-toxic
CN(C)C(=O)CCSC(SCCC(=O)[O-])c1cccc(/C=C/c2ccc3ccc(Cl)cc3n2)c1.[Na+] (stereo not drawn)	Not Active	Not Active	–	–	–	–	–
O=C(NCCCN1CCOCC1)c1cnn2c(-c3ccccc3)cc(-c3ccccc3)nc12	–	–	–	–	–	6.8 µM	inhibition at 1 µM [7]: 143%; Activity [11]: Non-toxic; inhibition (INH) [12]: Active; inhibition (INH) [16]: Active
COc1cc(OC)c2c(=O)cc(N3CCN(Cc4ccc(S(=O)(=O)C(F)(F)F)cc4)CC3)oc2c1	–	–	> 100 µM	–	98.8%	> 100 µM	–
COc1cc(OC)c2c(=O)cc(N3CCN(Cc4ccccc4[N+](=O)[O-])CC3)oc2c1	–	–	37.6 µM	72.6%	68.8%	> 100 µM	–

Source: ChEMBL document CHEMBL3763047, “Flavonoid derivatives as selective ABCC1 modulators: Synthesis and functional characterization” (Eur J Med Chem, 2016)
